Screening data as filed in PubChem BioAssay.
PPC-1+TRAIL kill = kills PPC-1 cancer cells in the presence of TRAIL. actives 0.41% (n = 220,000). cell killing (% activity), % at 4 µM or 5 µM. PPC-1 cells + TRAIL, ATPLite viability luminescence. AID 1443;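 active = cell killing above 50% in the first pass at 4 µM, then a duplicate retest at 5 µM averaging 50% or more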
C8 TRAIL sens = caspase-8 TRAIL sensitization; actives 1% (n = 360,000); inhibition (viability loss, TRAIL sensitization), % at 10 µM; AID 624354; NB7+C8 cells + TRAIL, ATPlite viability luminescence;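 active = compounds causing at least 50% loss of cell viability in the single-dose screen, relative to plate controls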
FLuc inh counter = counter-screen for luciferase assay inhibitors: firefly luciferase inhibition; inhibition, % at 10 µM; actives 1.5% (n = 200,000); ATPLite firefly luciferase biochemical luminescence, 10 min;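 active = inhibition above about 50% when tested at 10 µM, limit read from the data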
Target sequence (P08659 whole entry, looked up): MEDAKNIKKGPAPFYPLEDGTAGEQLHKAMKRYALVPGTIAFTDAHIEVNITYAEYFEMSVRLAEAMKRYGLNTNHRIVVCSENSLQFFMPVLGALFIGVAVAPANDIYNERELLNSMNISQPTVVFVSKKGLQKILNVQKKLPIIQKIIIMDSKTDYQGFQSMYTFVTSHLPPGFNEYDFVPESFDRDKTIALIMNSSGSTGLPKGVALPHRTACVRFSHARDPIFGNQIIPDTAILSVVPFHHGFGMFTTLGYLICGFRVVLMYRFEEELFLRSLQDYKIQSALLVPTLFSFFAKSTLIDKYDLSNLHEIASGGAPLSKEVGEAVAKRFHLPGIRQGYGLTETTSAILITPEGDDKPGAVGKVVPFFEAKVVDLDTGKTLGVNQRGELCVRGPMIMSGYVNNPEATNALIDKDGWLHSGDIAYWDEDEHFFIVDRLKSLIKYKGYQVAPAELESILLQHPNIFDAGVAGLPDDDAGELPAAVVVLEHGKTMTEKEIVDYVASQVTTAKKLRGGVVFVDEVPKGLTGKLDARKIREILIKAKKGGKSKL
FLuc act counter = affects firefly luciferase, flagging false hits in luciferase stimulation screens | P08659 | ATPlite luciferase biochemical, luminescence, 10 min; 0 = ATP-free wells, 1 = DMSO control | activation factor at 10 µM | 200,000 tested, under 10 active | AID 1027;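 active = luciferase activation factor, scaled between plate controls, of at least 2 with compound at 10 µM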
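Assay system: Luciferase/luciferin detection reagent, cell-free biochemical luciferase assay / Also added: ATP substrate / Schedule: 10 min at ambient temperature / Measured by: luminescence measurement of luciferase light output / Benchmarks: low control with PBS replacing ATP, high control enzyme plus ATP without compound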
HSP90 inh = inhibitors of HSP90 luciferase refolding in rabbit reticulocyte lysate; inhibition, % at 5.6 µM; luciferase refolding luminescence, 3 h; actives 0.91% (n = 290,000); AID 1789;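 active = inhibition above the screen-wide mean plus 3 SD, computed separately per campaign, cut at about 16% in these data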;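 also: inhibitors lower the luminescence because luciferase stays unfolded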
PPC1 cytotox = PPC-1 cell cytotoxicity | cytotoxicity, % at 5 µM | PPC-1 viability, ATPlite luminescence, overnight | actives 50% (n = 1,200) | shares compounds with PPC-1+TRAIL kill;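 active = reconfirmed compounds whose average cytotoxicity reaches 50% or more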
HSP90 confirm = confirmation of HSP90 inhibitors | inhibition, % at 5.9 µM | rabbit reticulocyte lysate, luciferase refolding luminescence, 3 h | actives 64% (n = 2,300) | AID 1846 | shares compounds with HSP90 inh; in the data active = inhibition above about 18%
luciferase ctr = blocks native firefly luciferase in HSP90 counter-screen; shares compounds with HSP90 inh; purified native firefly luciferase, luminescence; inhibition, % at 5.9 µM; actives 48% (n = 2,300); AID 1847;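 active = inhibition above the mean inhibition of all tested sample wells plus 3 SD, cut at about 10% in these data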
A number is an active result; – = inactive; · = no result given. This is a sample that favours compounds with a hit; in the whole collection about 2% have one here.

SMILES	PPC-1+TRAIL kill	C8 TRAIL sens	FLuc inh counter	FLuc act counter	HSP90 inh	PPC1 cytotox	HSP90 confirm	luciferase ctr
COc1ccc(-c2nc(-c3cccs3)no2)cc1	–	63	·	·	33	–	87	81
CCCCCCN1C=CC(=C2C(=O)c3ccccc3C2=O)C=C1	81	92	94	–	48	80	84	78
O=c1ccn([C@@H]2O[C@H](CNCc3ccccc3OCc3ccc(Cl)cc3Cl)[C@@H](O)[C@H]2O)c(=O)[nH]1	·	–	·	·	·	·	·	·
Cc1ccc2nc(-c3ccc(N)cc3)sc2c1	80.8	83.5	·	·	49.7	81.6	69.0	66.4
CCCc1ccc(OCc2ccc(C(=O)NN)o2)c(OC)c1	·	–	·	·	–	·	·	·
Cc1ccc(-c2nnc(Nc3ccccc3)o2)cc1	84	81	88	–	36	85	81	71
CC(=O)Nc1ccc(NC2=C/C(=N/S(=O)(=O)c3cccs3)c3ccccc3C2=O)cc1	73	84	–	–	55	74	67	–
CC(C)Cc1cc(C(=O)Nc2cccc(O)c2)no1	63	64	·	·	39	61	71	65
Cc1cc(C(=O)COC(=O)c2cccnc2Cl)c(C)n1CC1CCCO1 (centres undefined)	79.2	–	96.2	–	77.8	77.1	86.0	82.5
CC1CCc2nc(NC(=O)c3ccco3)sc2C1 (centres undefined)	80	84	93	–	54	77	82	77
COc1ccccc1-c1nc(-c2ccccn2)no1	63	73	88	–	47	63	78	65
O=C(Nc1ccc2c(c1)nc1n2CCSC1)c1ccco1	60	72	87	–	35	58	45	20
CC[C@H](C)[C@H](NC(=O)OCc1ccccc1)C(=O)OCC(=O)Nc1ccc(N2CCOCC2)cc1	·	–	·	·	·	·	·	·
Cc1csc(NC(=O)c2cccc(Cn3nc(C)c(Br)c3C)c2)n1	–	–	–	–	–	–	·	·
Cc1ccc(-c2nc(N/N=C/c3ccncc3)c3ccccc3n2)cc1	97.7	91.6	98.5	–	47.2	97.6	79.8	56.3
COc1cccc(-c2nc3ccc(C(=O)N4CCCC(O)C4)cc3o2)c1 (centres undefined)	·	–	·	·	–	·	·	·
COc1ccc2sc(NC(=O)c3ccco3)nc2c1	53.0	68.2	88.3	–	55.6	59.3	60.5	48.0
CC(=O)c1c(C)[nH]c(C(=O)Nc2ccc(C)cn2)c1C	69	73	88	–	27	66	79	70
Nc1ccc2nc(-c3ccccc3)sc2c1	68.5	76.0	90.0	–	36.9	68.3	72.2	67.7
Cc1ccc(OCC(=O)N(C)CC(=O)N(CC(C)C)c2c(N)n(CC(C)C)c(=O)[nH]c2=O)c(C)c1	·	–	·	·	·	·	·	·
Cc1ccc([C@H]2C[C@H](O)[C@@H](n3cc(C4CC4)nn3)CN2C(=O)C2CCCCC2)cc1	·	–	·	·	·	·	·	·
COc1ccc(C(=O)Sc2nncc3ccccc23)cc1	–	–	–	–	–	–	·	·
CC1CCc2sc3c(c2C1)c(=O)n(CC(=O)O)c(=O)n3Cc1ccc(Cl)cc1 (centres undefined)	·	–	·	·	–	·	·	·
C(=C\c1nc2ccccc2[nH]1)/c1ccccc1	88	86	94	–	31	88	54	48
COc1ccc(-n2cnnc2SCC(=O)c2cc(C)n(Cc3cccs3)c2C)cc1	–	–	–	–	–	–	·	·
SMILES	PPC-1+TRAIL kill	C8 TRAIL sens	FLuc inh counter	FLuc act counter	HSP90 inh	PPC1 cytotox	HSP90 confirm	luciferase ctr
CCCCNC(=O)c1nc(-c2ccccc2)oc1-c1ccc(Cl)cc1	·	–	·	·	·	·	·	·
Fc1ccc2nc(Nc3nc4cc5c(cc4s3)OCO5)sc2c1	–	–	–	–	–	·	·	·
Cc1ccc2nc(-c3ccc4c(c3)OCCO4)cn2c1	93	92	·	·	93	92	94	90
Nc1ccc(-c2nc3cc(N)ccc3s2)cc1	–	60.1	88.7	–	25.0	54.0	47.2	38.8
Brc1ccc(N=Nc2ccc3ccccc3n2)cc1	94	92	·	·	61	93	95	86
COCC(C)n1c(C)cc(C(=O)COC(=O)c2ccc(N3CCCC3=O)cc2)c1C (centres undefined)	–	–	–	–	–	–	·	·
CCC1(C)Cc2ccccc2C(=S)N1 (centres undefined)	–	–	–	–	–	·	·	·
Cc1nn(C2CCS(=O)(=O)C2)c(C)c1CN(C)C(=O)c1ccc(S(=O)(=O)N(C)C)cc1 (centres undefined)	·	–	·	·	·	·	·	·
O=[N+]([O-])c1ccc(O)c(/C=N/Nc2ccccn2)c1	–	–	–	–	–	·	·	·
COC(=O)c1sc2nc(C)cc(C)c2c1N	–	–	–	–	–	·	·	·
C/C(=N\NC(=O)c1ccccc1O)c1cccs1	58	70	92	–	23	54	40	44
Cc1cc(C)c2c(N)c(C(=O)Nc3ncc(C)s3)sc2n1	96.0	94.0	97.5	–	70.2	95.9	91.6	87.5
NC(=O)c1ccccc1N/C=C/C(=O)c1ccco1	–	–	–	–	–	·	·	·
CCC(=O)Nc1cc2nn(-c3ccc(C)cc3)nc2cc1C	59	65	66	–	51	55	75	67
Cc1cnc(C(=O)OCC(=O)N(Cc2ccccc2)C(C)(C)C)cn1	·	–	·	·	·	·	·	·
CCN(CC)C(=O)C1=C(C)NC(=S)NC1c1ccc(C)s1 (centres undefined)	–	–	–	–	–	–	·	·
Cc1ccc(-c2cc(C(=O)N3CCCC3)no2)cc1	66.5	68.3	85.0	–	20.1	68.5	64.6	52.4
COc1cc2ccccc2cc1C(=O)Nc1cc(C)ccn1	·	–	·	·	–	·	·	·
Cc1ccc(NC(=O)Nc2ccccc2C(N)=O)cc1	–	–	·	·	–	·	·	·
Cc1csc(NC(=O)c2cc3c(s2)CCCCC3)n1	84.8	91.5	94.7	–	60.6	82.1	78.9	77.2
Cn1c(=N)n(CC(=O)c2ccccc2)c2ccccc21	53	81	·	·	29	57	–	–
Cc1ccc(C(=O)NCCc2cccs2)cc1	69	78	89	–	55	67	74	62
Cc1nc(Cl)c(C(=O)NCc2ccccc2)c(C)c1Cl	–	–	–	–	–	·	·	·
COC(=O)c1ccc2nc(NC(=O)C(C)(C)C)sc2c1	85.3	90.2	95.2	–	66.8	86.2	77.8	73.5
O=C(CCCc1ccccc1)c1ccc2c(c1)OCCO2	80.3	86.6	95.1	–	77.1	83.6	96.7	93.7
